According to ChEMBL document CHEMBL1124194, “Enantioselectivity of muscarinic antagonists. Isomeric 2-cyclohexyl-2-phenyl-5-[(dimethylamino)methyl]-1,3-oxathiolane methiodides” (J Med Chem, 1988):

Columns and labels:
Type in all cases: ADME, organism-based
Cavia porcellus [1] = species on record: Cavia porcellus; assay: Tested for antimuscarinic potency on guinea pig heart force; details: for Kb: Cavia porcellus, Heart, read-out: pA2 (converted)
Summary of the method: (§1)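 Guinea pig heart (force and rate) antagonism of carbachol as agonist; pA2 from Schild plot with slope constrained to 1; six to eight replications. Where an antagonist lowered the carbachol maximum at 1×10^-5 M, −log Kb was instead calculated from log(Dr − 1) = log[ant.] − log Kb at a single antagonist concentration of 3×10^-6 M.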

Rattus norvegicus = species on record: Rattus norvegicus; assay: Tested for antimuscarinic potency on rat bladder; details: for Kb: Rattus norvegicus, read-out: pA2 (converted)
Cavia porcellus [2] = species on record: Cavia porcellus; assay: Tested for antimuscarinic potency on guinea pig heart rate; details: for Kb: Cavia porcellus, Heart, read-out: pA2 (converted); summary of the method: as §1
Cavia porcellus [3] = species on record: Cavia porcellus; assay: Tested for antimuscarinic potency on guinea pig ileum; details: for Kb: Cavia porcellus, Ileum, read-out: pA2 (converted)

| SMILES | Kb (Cavia porcellus [1]) | Kb (Rattus norvegicus) | Kb (Cavia porcellus [2]) | Kb (Cavia porcellus [3]) | pA2 (Rattus norvegicus) | pA2 (Cavia porcellus [3]) | pA2 (Cavia porcellus [1]) | pA2 (Cavia porcellus [2]) |
| --- | --- | --- | --- | --- | --- | --- | --- | --- |
| CN(C)C[C@@H]1CS[C@@](c2ccccc2)(C2CCCCC2)O1 (racemic) | 263 nM | 123 nM | 162 nM | 37.2 nM | – | – | – | – |
| CN(C)C[C@@H]1CS[C@](c2ccccc2)(C2CCCCC2)O1 (racemic) | 33.1 nM | 44.7 nM | 37.2 nM | 12 nM | – | – | – | – |
| C[N+](C)(C)C[C@@H]1CS[C@](c2ccccc2)(C2CCCCC2)O1.[I-] (racemic) | 7.76 nM | – | 7.24 nM | – | 8.05 | 8.26 | – | – |
| C[N+](C)(C)C[C@@H]1CS[C@@](c2ccccc2)(C2CCCCC2)O1.[I-] (racemic) | – | – | – | – | 8.22 | 8.38 | 8.13 | 7.91 |
| C[N+](C)(C)C[C@@H]1CS[C@@](c2ccccc2)(C2CCCCC2)O1.[I-] (stereo in doubt; (+)4) | – | – | – | – | 8.58 | 8.79 | 8.47 | 8.35 |
| C[N+](C)(C)C[C@@H]1CS[C@](c2ccccc2)(C2CCCCC2)O1.[I-] (stereo in doubt; (+)-2) | – | – | – | – | 8.29 | 8.57 | 8.1 | 8.05 |
| C[N+](C)(C)C[C@@H]1CS[C@](c2ccccc2)(C2CCCCC2)O1.[I-] (stereo in doubt; (-)2) | – | – | – | – | 7.61 | 7.86 | 8.07 | 8.06 |
| C[N+](C)(C)C[C@@H]1CS[C@@](c2ccccc2)(C2CCCCC2)O1.[I-] (stereo in doubt; (-)4) | – | – | – | – | 7.45 | 7.86 | 8.16 | 7.99 |
| CN1[C@@H]2CC[C@H]1C[C@@H](OC(=O)C(CO)c1ccccc1)C2 (stereo partly drawn) [ATROPINE] | – | 1.29 nM | – | – | – | – | – | – |
